Active and inactive are the calls of the source. No cut-off for these calls is given here.
Tests used:
[1] = system: HepG2; assay: Cytotoxicity against human HepG2 cells after 48 hrs by MTT assay; format: functional, cell-based; settings: HepG2, 48 h
In short: (§1)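 Cells from the six lines were plated and left to adhere for 24 h. They were then exposed to compounds at 100 to 0.01 µM for 48 h. After that the medium was replaced with complete medium and viability was read by MTT. IC50 came from the concentration series, and each experiment was done three times.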

[2] = Cytotoxicity against human Bel7404 cells after 48 hrs by MTT assay; format: functional, cell-based; settings: BEL-7404, 48 h; in short: as §1
[3] = system: NCI-H460; assay: Cytotoxicity against human NCI-H460 cells after 48 hrs by MTT assay; format: functional, cell-based; settings: NCI-H460, 48 h; in short: as §1
[4] = system: SK-OV-3; assay: Cytotoxicity against human SKOV3 cells after 48 hrs by MTT assay; format: functional, cell-based; settings: SK-OV-3, 48 h; in short: as §1
[5] = system: HeLa; assay: Cytotoxicity against human HeLa cells after 48 hrs by MTT assay; format: functional, cell-based; in short: as §1
[6] = system: HCT-116; assay: Cytotoxicity against human HCT116 cells after 48 hrs by MTT assay; format: functional, cell-based; settings: HCT-116, 48 h; in short: as §1
[7] = system: HeLa; assay: Induction of apoptosis in human HeLa cells assessed as early apoptotic cells at 5 uM after 12 hrs using annexin V/propidium iodide staining by flow cytometry (reference value: 3.8%); format: functional
In short: (§2)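 HeLa cells were treated at 5 or 10 µM for 12 h, with untreated cells run alongside for 12 h. Cells were washed in cold PBS and resuspended in binding buffer. They were stained with Annexin V-FITC, then PI, for 20 min in the dark and run on a flow cytometer. Quadrants: Q2 necrotic/late apoptotic, Q3 normal, Q4 early apoptotic. Apoptosis ratio = early + late.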

[8] = system: HeLa; assay: Induction of apoptosis in human HeLa cells assessed as DNA fragmentation at 5 to 15 uM after 24 hrs by agarose gel electrophoresis analysis; format: functional, cell-based
In short: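 HeLa cells were exposed for 24 h at 5, 10 or 15 µM alongside untreated cells. Total cellular DNA was extracted and run on agarose gel electrophoresis to look for a nucleosome-sized ladder (~180–200 bp fragments).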

[9] = system: HeLa; assay: Induction of apoptosis in human HeLa cells assessed as necrotic cells at 5 uM after 12 hrs using annexin V/propidium iodide staining by flow cytometry (reference value: 2.1%); format: functional; in short: as §2
[10] = system: HeLa; assay: Induction of apoptosis in human HeLa cells assessed as apoptotic morphology at 10 uM after 12 to 24 hrs by Hoechst 33258 staining; format: functional, cell-based
In short: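 HeLa cells on coverslips were treated at 10 µM for 12 and 24 h, with an untreated 24 h control. They were fixed in 4% paraformaldehyde for 10 min, washed in PBS, stained with Hoechst 33258 for 5 min and washed again. Nuclei were viewed under fluorescence at 350 nm excitation and 460 nm emission.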

[11] = system: HeLa; assay: Induction of apoptosis in human HeLa cells assessed as activation of caspase 3/9 by spectrophotometry analysis; format: functional, cell-based; settings: TDE = time-dependent effect
In short: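 Caspase-3 and caspase-9 activities in treated HeLa cells were measured spectrophotometrically at time points from 3 to 24 h and compared with untreated controls.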

[12] = system: HeLa; assay: Induction of apoptosis in human HeLa cells assessed as early apoptotic cells at 10 uM after 12 hrs using annexin V/propidium iodide staining by flow cytometry (reference value: 3.8%); format: functional; in short: as §2
[13] = system: HeLa; assay: Induction of apoptosis in human HeLa cells assessed as apoptotic ratio at 10 uM after 12 hrs using annexin V/propidium iodide staining by flow cytometry (reference value: 2.3%); format: functional; in short: as §2
[14] = system: HeLa; assay: Induction of apoptosis in human HeLa cells assessed as change in mitochondrial membrane potential at 10 uM after 12 to 24 hrs by JC-1 staining; format: functional, cell-based
In short: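 HeLa cells were exposed at 10 µM for 12 and 24 h, with an untreated 24 h control, then stained with JC-1. Monomers were excited at 514 nm (read 515–545 nm, green) and aggregates at 585 nm (read 570–600 nm, red). Depolarization was taken as a rise in the green/red intensity ratio.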

[15] = system: HeLa; assay: Induction of apoptosis in human HeLa cells assessed as apoptotic ratio at 5 uM after 12 hrs using annexin V/propidium iodide staining by flow cytometry (reference value: 2.3%); format: functional; in short: as §2
[16] = system: HeLa; assay: Induction of apoptosis in human HeLa cells assessed as necrotic cells at 10 uM after 12 hrs using annexin V/propidium iodide staining by flow cytometry (reference value: 2.1%); format: functional; in short: as §2
[17] = system: HeLa; assay: Induction of apoptosis in human HeLa cells at 10 uM after 12 to 24 hrs by acridine orange/ethidium bromide staining; format: functional, cell-based
In short: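 HeLa cells were seeded at 5×10⁴ cells/mL on coverslips and fed fresh medium with 10% FBS. They were treated at 10 µM for 12 and 24 h, with an untreated 24 h control. Coverslips were inverted onto AO/EB stain and examined by fluorescence microscopy. Scoring: green = live, green-yellow = early apoptotic, orange = late apoptotic/necrotic.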

[18] = system: HeLa; assay: Induction of apoptosis in human HeLa cells assessed as DNA fragmentation at 10 uM after 12 to 24 hrs by TUNEL assay; format: functional, cell-based
In short: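 After 12 and 24 h at 10 µM, HeLa cells (untreated 24 h control) were fixed in 4% paraformaldehyde and permeabilized with 0.1% Triton X-100. Fragmented DNA 3′-ends were labeled with FITC-dUTP using a TUNEL kit. Cells were imaged by fluorescence microscopy at 488 nm excitation and 530 nm emission.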

[19] = system: HeLa; assay: Induction of apoptosis in human HeLa cells assessed as release of mitochondrial cytochrome c into cytosol at 5 to 10 uM after 12 hrs by fluorescence microscopic analysis; format: functional, cell-based
[20] = system: HeLa; assay: Induction of apoptosis in human HeLa cells after 12 hrs using annexin V/propidium iodide staining by flow cytometry; format: functional, cell-based; in short: as §2
[21] = system: HeLa; assay: Induction of apoptosis in human HeLa cells assessed as release of ROS at 5 to 10 uM after 12 hrs by fluorescence microscopic analysis; format: functional, cell-based
In short: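 HeLa cells were given 5 or 10 µM for 12 h, with an untreated control handled the same way. Intracellular ROS was visualized by fluorescence microscopy using the probe 2,7-dichlorofluorescein diacetate.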

Row | Structure (SMILES) | IC50 [1] [µM] | IC50 [2] [µM] | IC50 [3] [µM] | IC50 [4] [µM] | IC50 [5] [µM] | IC50 [6] [µM] | also measured
1 | CC(C)c1ccc2c(c1)CC[C@H]1[C@](C)(C(=O)N[C@H](Cc3ccccc3)C(=O)Nc3ccccc3Cl)CCC[C@]21C | 25.3 | 15.8 | 15.2 | 13.5 | 10.3 | 25.5 | –
2 | CC(C)c1ccc2c(c1)CC[C@H]1[C@](C)(C(=O)N[C@H](Cc3ccccc3)C(=O)Nc3ccc(Cl)cc3)CCC[C@]21C | 26.3 | 33.6 | 15.8 | 26.3 | 12.2 | 37.8 | –
3 | COc1ccc(OC)c(NC(=O)[C@@H](Cc2ccccc2)NC(=O)[C@]2(C)CCC[C@]3(C)c4ccc(C(C)C)cc4CC[C@@H]23)c1 | 38.1 | 56.3 | 27.4 | 53.8 | 19.3 | 36.8 | –
4 | CC(C)c1ccc2c(c1)CC[C@H]1[C@](C)(C(=O)N[C@H](Cc3ccccc3)C(=O)Nc3cccc([N+](=O)[O-])c3)CCC[C@]21C | 25.3 | 27.1 | 32.8 | 20.1 | 12.8 | 27.4 | –
5 | CC(C)c1ccc2c(c1)CC[C@H]1[C@](C)(C(=O)N[C@H](Cc3ccccc3)C(=O)Nc3ccc(F)c(Cl)c3)CCC[C@]21C | 32.9 | 26.1 | 26.8 | 30.5 | 11.1 | 39.3 | –
6 | CC(C)c1ccc2c(c1)CC[C@H]1[C@](C)(C(=O)N[C@H](Cc3ccccc3)C(=O)Nc3cccc(Cl)c3)CCC[C@]21C | 24.7 | 23.8 | 26.3 | 30.6 | 13.1 | 45.9 | –
7 | CC(C)c1ccc2c(c1)CC[C@H]1[C@](C)(C(=O)O)CCC[C@]21C [DEHYDROABIETIC ACID] | 76.8 | 34.7 | 80.5 | 75 | 29.4 | 35.2 | –
8 | Cc1ccc(NC(=O)[C@@H](Cc2ccccc2)NC(=O)[C@]2(C)CCC[C@]3(C)c4ccc(C(C)C)cc4CC[C@@H]23)cc1Cl | 36.9 | 41.2 | 26.1 | 37.8 | 10.1 | 32.3 | –
9 | Cc1ccc(NC(=O)[C@@H](Cc2ccccc2)NC(=O)[C@]2(C)CCC[C@]3(C)c4ccc(C(C)C)cc4CC[C@@H]23)cc1C | 42.8 | 48.2 | 37 | 51.8 | 14.3 | 32.1 | –
10 | CC(C)c1ccc2c(c1)CC[C@H]1[C@](C)(C(=O)N[C@H](Cc3ccccc3)C(=O)Nc3cccc(F)c3)CCC[C@]21C | 23.9 | 27.4 | 26.1 | 33.9 | 13.9 | 34.8 | –
11 | CC(C)c1ccc2c(c1)CC[C@H]1[C@](C)(C(=O)N[C@H](Cc3ccccc3)C(=O)Nc3cc(Cl)ccc3Cl)CCC[C@]21C | 23.4 | 31 | 15.8 | 21.6 | 14.9 | 24.1 | –
12 | CC(C)c1ccc2c(c1)CC[C@H]1[C@](C)(C(=O)N[C@H](Cc3ccccc3)C(=O)Nc3cccc(Br)c3)CCC[C@]21C | 22.9 | 19.9 | 33.3 | 38.8 | 25.1 | 44.1 | –
13 | CC(C)c1ccc2c(c1)CC[C@H]1[C@](C)(C(=O)N[C@H](Cc3ccccc3)C(=O)Nc3ccccc3)CCC[C@]21C | 27.7 | 16.7 | 28.2 | 27.4 | 18.9 | 30.3 | –
14 | COc1cccc(NC(=O)[C@@H](Cc2ccccc2)NC(=O)[C@]2(C)CCC[C@]3(C)c4ccc(C(C)C)cc4CC[C@@H]23)c1 | 29.5 | 38.5 | 40.4 | 30.5 | 25.8 | 35.8 | –
15 | Cc1cccc(NC(=O)[C@@H](Cc2ccccc2)NC(=O)[C@]2(C)CCC[C@]3(C)c4ccc(C(C)C)cc4CC[C@@H]23)c1 | 26.9 | 34.6 | 32.4 | 29.8 | 18.2 | 32.5 | –
16 | CC(C)c1ccc2c(c1)CC[C@H]1[C@](C)(C(=O)N[C@H](Cc3ccccc3)C(=O)Nc3ccc(Br)cc3)CCC[C@]21C | 34.6 | 16.9 | 28.7 | 28.7 | 15.2 | 35.3 | –
17 | O=c1[nH]cc(F)c(=O)[nH]1 [FLUOROURACIL] | 27 | 26.8 | 36 | – | 80.5 | 24.4 | –
18 | CC(C)c1ccc2c(c1)CC[C@H]1[C@](C)(C(=O)N[C@H](Cc3ccccc3)C(=O)Nc3ccc(Cl)c(Cl)c3)CCC[C@]21C | 20.4 | 44.7 | 27 | 33.1 | 28.8 | 40.9 | –
19 | CC(C)c1ccc2c(c1)CC[C@H]1[C@](C)(C(=O)N[C@H](Cc3ccccc3)C(=O)Nc3ccc(C(F)(F)F)cc3)CCC[C@]21C | 21.6 | 36.1 | 28.9 | 36.3 | 10.5 | 27.4 | –
20 | COc1ccc(NC(=O)[C@@H](Cc2ccccc2)NC(=O)[C@]2(C)CCC[C@]3(C)c4ccc(C(C)C)cc4CC[C@@H]23)cc1 | 12.4 | 15.3 | 17.2 | 23.8 | 4.94 | 15.7 | Activity [7]: 9.4%; Activity [8]: Active; Activity [9]: 3.2%; Activity [10]: Active; Activity [11]: tde; Activity [12]: 19.2%; Activity [13]: 33.7%; Activity [14]: Active; Activity [15]: 12.6%; Activity [16]: 14.5%; Activity [17]: Active; Activity [18]: Active; Activity [19]: Active; Activity [20]: Dose-dependent effect; Activity [21]: Active
21 | CC(C)c1ccc2c(c1)CC[C@H]1[C@](C)(C(=O)N[C@H](Cc3ccccc3)C(=O)Nc3ccc(F)cc3)CCC[C@]21C | 27.1 | 21 | 22.8 | 20.1 | 10.8 | 27.4 | –

Reference: ChEMBL document CHEMBL3124769, “Synthesis and antitumor activities of novel dipeptide derivatives derived from dehydroabietic acid” (Bioorg Med Chem Lett, 2014)
